Screening results deposited in PubChem BioAssay by several laboratories.
In the library only some 1.8% were active in any assay of this set; here they are far more common.
TRAIL sens C8 = viability loss with TRAIL in NB7+C8 cells, primary screen, TRAIL sensitizer project, cell-based, ATPlite luminescence; inhibition (viability loss, TRAIL sensitization), % at 10 µM; actives 1% (n = 360,000);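 active = compounds causing at least 50% loss of cell viability in the single-dose screen, relative to plate controls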
PPC-1+TRAIL kill = compounds killing PPC-1 cancer cells with TRAIL present, primary screen, TRAIL potentiator project, ATPLite luminescence, uHTS. PPC-1 cells + TRAIL, ATPLite viability luminescence. cell killing (% activity), % at 4 µM or 5 µM. AID 1443, 2008. actives 0.41% (n = 220,000);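 active = cell killing above 50% in the first pass at 4 µM, then a duplicate retest at 5 µM averaging 50% or more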;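 note: plate controls were cells with TRAIL plus DMSO for no effect and medium-only wells lacking cells for full effect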
STAT3 inh = IL-6 driven STAT3 reporter inhibitors, primary screen, U3A cells, luciferase, luminescence, MLSCN library. IL-6 STAT3-luciferase reporter; host cell line lacks STAT1. inhibition, % at 5.5 µM. actives 0.89% (n = 190,000). AID 862, 2007;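 active = inhibition above the mean inhibition across all screened compounds plus 3 SD, cut at about 44% in these data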;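 note: 0% = DMSO only wells and 100% = 100 µM nifuroxazide control wells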
STAT3 act = IL-6 driven STAT3 reporter potentiators, primary screen, U3A cells, luciferase, luminescence, MLSCN library; actives 0.91% (n = 190,000); activation (% of control), % at 5.6 µM; IL-6 STAT3-luciferase reporter; 100% = signal with IL-6 EC80 alone; AID 871, 2007;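 active = activation above the screen-wide mean of compound activation plus 3 SD, cut at about 130% in these data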;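 note: 0% = background luminescence of wells with medium and substrate only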
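Material: human STAT1-deficient U3A cells with stable STAT3-luciferase reporter / Probe or stimulus: IL-6 stimulus at 33 ng/mL final / Schedule: 1 h compound pre-exposure, 6 h IL-6 stimulation, 37 °C / Technique: luminescence / Read-out basis: percent of IL-6-only median luminescence / Control set: IL-6-only high control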
STAT1 inh = STAT1 signaling inhibitors, primary screen, cell-based, HTS, luciferase reporter | actives 0.35% (n = 200,000) | inhibition, % at 5.5 µM | NIH 3T3 STAT1-luciferase reporter, IFN-gamma, luminescence;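 active = inhibition above a set limit, the mean inhibition across all tested compounds plus 3 SD, cut at about 34% in these data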;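 note: 0% = IFN-gamma with DMSO and 100% = IFN-gamma with 300 µM nifuroxazide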
Active calls of the source: *; / = no result shown.

SMILES | TRAIL sens C8 | PPC-1+TRAIL kill | STAT3 inh | STAT3 act | STAT1 inh
CCCCCCN1C[C@@H](n2cc(-c3ccc(F)cc3)nn2)[C@H](O)C[C@@H]1c1ccccc1 | 8.5 | / | / | / | /
COC(=O)N/N=C(\C)c1ccco1 | -5.5 | 13.1 | 3.0 | 102.5 | -7.1
O=S1(=O)CC(N2CCCCC2)CN1Cc1cn(Cc2cccc(Cl)c2)nn1 (stereo not given) | -10.8 | / | / | / | /
CCCC#Cc1ccc2c(c1)COc1c3ccccc3nn1-2 | 36.8 | / | / | / | /
CC(=O)Oc1ccccc1C(=O)C=Cc1cccc([N+](=O)[O-])c1 | 64.8* | / | / | / | /
COc1ccc(-n2nc3cc(C)c(NC(=O)C(C)C)cc3n2)cc1 | / | 45.0 | 25.9 | 79.3 | -42.8
O=C(COc1ccc(C(F)(F)F)cc1[N+](=O)[O-])Nc1cccc(C(F)(F)F)c1 | 8.0 | 51.9* | 2.0 | 96.5 | 9.0
O=C(C[C@@H]1C/C=C/CC[C@H](Cc2ccc(F)cc2)C(=O)OC[C@@H](Cc2ccccc2)NC1=O)N[C@H](CO)Cc1ccccc1 | 76.8* | / | / | / | /
Cc1nn(CCOc2cccc(Cl)c2)c(C)c1[N+](=O)[O-] | -3.0 | / | / | / | /
O=C(O)c1cc(S(=O)(=O)N2CCCCC2)ccc1N1CCOCC1 | 3.8 | / | / | / | /
CCOc1ccccc1C=C1SC(=S)N(CC)C1=O | 73.3* | / | / | / | /
Cc1ccc(/C(O)=C2\C(=O)C(=O)N(Cc3cccnc3)C2c2ccccc2[N+](=O)[O-])cc1 (stereo not given) | -0.8 | 24.7 | -33.8 | 133.2* | -17.7
CCOc1ccc(NC(=O)c2ccccc2OC)cc1 | 16.1 | 8.0 | -34.0 | 133.3* | -23.1
C=CCNc1nc(NCc2ccc(NC(C)=O)cc2)c2sc(-c3ccccc3)cc2n1 | 63.9* | / | / | / | /
O=C(NCCC(=O)N1CCN(c2ncccn2)CC1)c1ccccc1Cl | -13.7 | -3.2 | -13.5 | 109.7 | -4.6
COc1ccc2nc(C)cc(Nc3ccc(N4CCN(C)CC4)cc3)c2c1 | 48.8* | / | / | / | /
N#CC(C#N)=C(Nc1ccc(F)cc1)SCc1cccc(F)c1 | 45.8 | 23.6 | 58.8* | 51.8 | 48.8*
COc1ccc(/C=N/Nc2ncc(-c3ccccc3)cn2)c(OC)c1 | 15.7 | 8.0 | 16.5 | 87.2 | -5.8
N#CCCSC(=S)C1CCCC1=N (stereo not given) | 1.6 | / | / | / | /
COc1cccc(/C=N/NC(=O)C[n+]2ccccc2)c1O | -7.6 | -0.2 | 7.8 | 92.4 | 4.3
O=C(N/N=C/c1cccc(OC2CSC2)c1)c1ccccc1O | 16.4 | 27.1 | -23.2 | 130.5 | -0.4
O=C(CSc1nnc(NC(=O)c2cccc(F)c2)s1)NCC1CCCO1 (stereo not given) | 35.6 | / | / | / | /
CCOc1ccccc1NC(=O)COc1coc(CN2CCc3ccccc32)cc1=O | -4.9 | / | / | / | /
c1ccc(-c2noc(-c3ccc4ccccc4c3)n2)nc1 | 87.3* | 23.9 | 112.6* | 9.3 | 88.4*
O=C(N/N=C/c1ccc([N+](=O)[O-])s1)c1ccncc1 | 29.2 | 17.9 | -1.8 | 101.0 | 3.9
SMILES | TRAIL sens C8 | PPC-1+TRAIL kill | STAT3 inh | STAT3 act | STAT1 inh
O=C(CNC(=O)c1cccs1)Nc1cccc(S(=O)(=O)N2CCOCC2)c1 | -4.8 | / | / | / | /
O=C(CCl)N1CCN(S(=O)(=O)c2ccc3ccccc3c2)CC1 | 80.9* | / | / | / | /
O=C(NCc1ccncc1)C(=O)N/N=C/c1ccc(OCc2ccccc2)cc1 | -15.1 | 9.6 | 1.7 | 98.4 | -2.3
COc1ccc(C[C@H](N)C(=O)N[C@H]2[C@@H](O)[C@H](n3cnc4c(N(C)C)ncnc43)O[C@@H]2CO)cc1 | 92.2* | / | / | / | /
C#CCN(C[C@@H]1[C@@H](OC(=O)NCc2ccccc2F)[C@@H](OC(=O)NCc2ccccc2F)Cn2c(=O)ccc(=O)n21)S(=O)(=O)c1ccc(C)cc1 | 81.4* | / | / | / | /
COc1ccc(NC(=O)c2ccccc2NC(=O)c2cccs2)cc1 | 1.8 | / | / | / | /
Nc1nc(-c2ccc(-c3ccccc3)cc2)cs1 | 59.0* | 7.9 | 23.2 | 81.8 | -42.6
COc1cc(F)c(C2=CC(=O)C[C@H](c3ccc(Cl)cc3)C2)cc1F | -6.1 | / | / | / | /
Cc1cc(-c2nnc(CSc3nnc(NC(=O)c4ccc(C(C)(C)C)cc4)s3)o2)ccc1[N+](=O)[O-] | 51.2* | 38.3 | / | / | /
O=C(/C=C/c1ccccc1)Nc1ccc(Br)cn1 | -7.8 | -0.1 | 17.1 | 90.8 | -47.3
COc1ccc(-c2cc(=O)c3ccccc3s2)cc1 | 53.7* | 40.8 | 9.8 | 96.0 | -86.3
COc1cccc(/C=C/C(=O)NNC(=O)c2ccco2)c1OC | 62.9* | / | / | / | /
O=C(CN(C(=O)c1csnn1)c1ccc(F)c(Cl)c1)NC1CCCC1 | -13.9 | / | / | / | /
O=C(Nc1ccc(SC(F)F)cc1)c1cc(-c2ccncc2)nc2ccccc12 | 18.5 | / | / | / | /
COc1cc(/C=C/c2nc3ccccc3c(=O)[nH]2)ccc1OC(F)F | 56.0* | / | / | / | /
CC(C)(C)c1ccc(C(=O)Nc2nnc(SCC(=O)NCC3CCCO3)s2)cc1 (stereo not given) | 93.7* | / | / | / | /
CCN1CCN(CC(=O)c2c[nH]c3ccccc23)CC1 | -6.4 | 3.6 | -31.4 | 133.1* | -2.0
c1ccc2c(c1)COc1c3cc4c(cc3nn1-2)OCO4 | 58.7* | / | / | / | /
Cc1cc(C)n(-c2nc3ccccc3c(=O)n2OCc2ccc(F)cc2)n1 | 3.4 | 16.3 | -31.1 | 135.2* | 9.7
CC(C)C[C@H](NC(=O)CCCn1nnc2ccccc2c1=O)C(=O)O | -23.5 | 9.2 | / | / | /
O=C1N(c2ccccc2)CCN1c1ccccc1 | 64.5* | / | / | / | /
CCN1CC=C2C(C#N)=C(N)C(C#N)(C#N)C(CCc3ccccc3)C2C1 (stereo not given) | 8.1 | 10.6 | -39.9 | 140.8* | 4.0
Cc1ccc2c(n1)sc1c(-c3ccccc3)c(C#N)c(N)nc12 | 12.7 | 35.0 | -35.2 | 134.9* | -0.3
O=C(Nc1ccc(N2CCN(C(=O)c3ccccc3)CC2)cc1)c1ccc([N+](=O)[O-])o1 | 70.4* | 36.9 | 0.7 | 103.3 | -82.8
CCN1CCN(CCCNC(=O)c2ccc(/C=C3/Oc4ccccc4N(Cc4cccc(C)c4)C3=O)cc2)CC1 | 55.0* | / | / | / | /
SMILES | TRAIL sens C8 | PPC-1+TRAIL kill | STAT3 inh | STAT3 act | STAT1 inh
CC(C)N1CCC(NC(=O)NC2CCCCC2)CC1 | 0.3 | 0.9 | 8.0 | 96.8 | -3.4
CCc1c(C)nc2ncnn2c1Nc1ccc(C)cc1 | 1.7 | / | / | / | /
O=C(Nc1ccc([N+](=O)[O-])cn1)c1ccc2c(c1)OCO2 | 5.0 | -7.3 | 9.8 | 96.9 | -41.3
COc1ccc(NC(=O)Nc2cc(C(C)(C)C)on2)cc1OC | 6.9 | / | / | / | /
CCOc1ccccc1N1CCN(C(=O)c2ccccc2)CC1 | -6.8 | 25.3 | 12.3 | 92.0 | 10.3
Oc1ccc(CCNc2c3ccccc3nc3ccccc23)cc1O | 71.1* | / | / | / | /
O=C(CN1C(=O)c2ccccc2S1(=O)=O)c1ccc(Cl)cc1Cl | 67.3* | / | / | / | /
CN(C)c1nc(N)nc(-c2nc3ccccc3s2)n1 | 25.2 | 29.2 | -95.4 | 179.6* | -37.8
COCCCNC(=O)C[C@H]1C[C@H](C(=O)N2CCOCC2)[C@@]2(CCC3CCCC3)c3[nH]c4cc(CCC(=O)N(C)C)ccc4c3CCN2C1=O | -12.6 | / | / | / | /
